This test concerns Cavia porcellus. Description: Analgesic activity in Dunkin Hartley guinea pig hyperalgesia pain model assessed as inhibition of LPS-induced thermal hyperalgesia at 10 mg/kg, po qd administered 1 hr prior to LPS stimulation measured after 4.5 hrs by plantar test relative to control. The test is classed as functional. A digest of the protocol:
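LPS was injected into the guinea pig plantar to induce thermal hyperalgesia, and compound was given orally. Response is expressed as % hyperalgesia, with a saline-injected naive group as 0% and the vehicle-treated LPS group as 100%. Values are mean ± SEM, n = 8 per dose group.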

The text below walks through data of ChEMBL document CHEMBL4028818, “Tricyclic 4,4-dimethyl-3,4-dihydrochromeno[3,4-d]imidazole derivatives as microsomal prostaglandin E2 synthase-1 (mPGES-1) inhibitors: SAR and in vivo efficacy in hyperalgesia pain model” (Bioorg Med Chem Lett, 2017).

SMILES strings stand for the structures.

Usually inhibition in vivo stands for the drop in the measured response relative to a control, in per cent. In the case of `O=C(O)Cc1ccccc1Nc1c(Cl)cccc1Cl` [DICLOFENAC], the inhibition in vivo at 10 mg/kg came to 80%.
